According to ChEMBL document CHEMBL2424622, “Development of amino-pyrimidine inhibitors of c-Jun N-terminal kinase (JNK): kinase profiling guided optimization of a 1,2,3-benzotriazole lead” (Bioorg Med Chem Lett, 2013):

Assays:
[1] = target: T1, Mitogen-activated protein kinase kinase kinase 5 (Homo sapiens) (UniProt Q99683); experiment: Competitive binding affinity to MAP3K5 (unknown origin) at 10 uM in presence of ATP relative to control
T1 sequence (whole entry): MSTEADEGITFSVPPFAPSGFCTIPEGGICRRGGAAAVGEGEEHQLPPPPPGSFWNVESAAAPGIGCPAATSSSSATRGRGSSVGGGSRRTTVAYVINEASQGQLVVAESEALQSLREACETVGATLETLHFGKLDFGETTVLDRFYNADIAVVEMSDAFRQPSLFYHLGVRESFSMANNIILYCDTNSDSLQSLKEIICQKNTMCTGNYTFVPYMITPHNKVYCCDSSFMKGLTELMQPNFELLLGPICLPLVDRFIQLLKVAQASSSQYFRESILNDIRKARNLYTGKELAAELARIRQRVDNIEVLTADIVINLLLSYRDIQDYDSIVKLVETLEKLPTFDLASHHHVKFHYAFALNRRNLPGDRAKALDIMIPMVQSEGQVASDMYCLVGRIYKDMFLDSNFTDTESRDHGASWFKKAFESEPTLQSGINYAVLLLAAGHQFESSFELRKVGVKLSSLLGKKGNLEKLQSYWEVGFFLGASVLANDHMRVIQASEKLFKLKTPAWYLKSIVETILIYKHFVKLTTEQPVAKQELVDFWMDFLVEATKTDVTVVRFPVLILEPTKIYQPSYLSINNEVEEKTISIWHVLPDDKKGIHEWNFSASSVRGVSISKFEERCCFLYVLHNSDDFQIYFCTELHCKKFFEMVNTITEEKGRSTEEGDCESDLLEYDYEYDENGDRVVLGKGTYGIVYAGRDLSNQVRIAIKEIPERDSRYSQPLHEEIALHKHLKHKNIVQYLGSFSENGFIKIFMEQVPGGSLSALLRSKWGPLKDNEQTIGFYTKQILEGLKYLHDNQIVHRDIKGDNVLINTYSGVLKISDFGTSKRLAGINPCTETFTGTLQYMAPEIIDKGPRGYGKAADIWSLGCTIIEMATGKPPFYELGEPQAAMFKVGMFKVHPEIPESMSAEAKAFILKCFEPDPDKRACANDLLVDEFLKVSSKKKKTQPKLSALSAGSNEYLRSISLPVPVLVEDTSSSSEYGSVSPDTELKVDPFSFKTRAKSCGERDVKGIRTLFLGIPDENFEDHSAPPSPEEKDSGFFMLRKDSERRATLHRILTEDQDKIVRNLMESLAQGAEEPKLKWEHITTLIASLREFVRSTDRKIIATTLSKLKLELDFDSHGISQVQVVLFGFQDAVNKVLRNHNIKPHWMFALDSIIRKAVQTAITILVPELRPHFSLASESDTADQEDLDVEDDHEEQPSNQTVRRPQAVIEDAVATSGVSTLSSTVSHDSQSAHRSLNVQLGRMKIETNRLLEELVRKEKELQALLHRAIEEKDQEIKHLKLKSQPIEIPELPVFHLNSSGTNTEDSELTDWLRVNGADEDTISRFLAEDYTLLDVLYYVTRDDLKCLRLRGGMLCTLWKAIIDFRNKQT

[2] = test system: Tyrosine-protein kinase ABL1 (Homo sapiens), P00519 [H396P]; experiment: Competitive binding affinity to ABL1 H396P mutant (unknown origin) at 10 uM in presence of ATP relative to control
[3] = target: Serine/threonine-protein kinase 33 (Homo sapiens) (UniProt Q9BYT3); experiment: Competitive binding affinity to STK33 (unknown origin) at 10 uM in presence of ATP relative to control
Chain of Serine/threonine-protein kinase 33 (Homo sapiens) (Q9BYT3 whole entry, looked up): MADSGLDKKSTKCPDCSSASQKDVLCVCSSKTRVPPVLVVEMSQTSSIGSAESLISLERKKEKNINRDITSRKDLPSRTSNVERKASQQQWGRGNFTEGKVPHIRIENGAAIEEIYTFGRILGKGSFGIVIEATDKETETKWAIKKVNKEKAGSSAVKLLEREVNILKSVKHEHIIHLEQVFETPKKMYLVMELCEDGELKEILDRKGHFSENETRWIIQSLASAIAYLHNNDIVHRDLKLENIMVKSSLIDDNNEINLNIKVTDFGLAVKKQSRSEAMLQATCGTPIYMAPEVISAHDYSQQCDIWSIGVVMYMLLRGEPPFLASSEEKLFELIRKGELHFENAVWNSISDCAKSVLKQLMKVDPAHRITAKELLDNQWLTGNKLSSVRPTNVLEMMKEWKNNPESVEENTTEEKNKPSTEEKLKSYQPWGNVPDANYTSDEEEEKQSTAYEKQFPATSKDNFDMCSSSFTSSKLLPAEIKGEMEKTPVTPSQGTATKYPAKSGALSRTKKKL

[4] = target: T2, Serine/threonine-protein kinase DCLK3 (Homo sapiens) (UniProt Q9C098); experiment: Competitive binding affinity to DCAMKL3 (unknown origin) at 10 uM in presence of ATP relative to control
T2 sequence (whole entry): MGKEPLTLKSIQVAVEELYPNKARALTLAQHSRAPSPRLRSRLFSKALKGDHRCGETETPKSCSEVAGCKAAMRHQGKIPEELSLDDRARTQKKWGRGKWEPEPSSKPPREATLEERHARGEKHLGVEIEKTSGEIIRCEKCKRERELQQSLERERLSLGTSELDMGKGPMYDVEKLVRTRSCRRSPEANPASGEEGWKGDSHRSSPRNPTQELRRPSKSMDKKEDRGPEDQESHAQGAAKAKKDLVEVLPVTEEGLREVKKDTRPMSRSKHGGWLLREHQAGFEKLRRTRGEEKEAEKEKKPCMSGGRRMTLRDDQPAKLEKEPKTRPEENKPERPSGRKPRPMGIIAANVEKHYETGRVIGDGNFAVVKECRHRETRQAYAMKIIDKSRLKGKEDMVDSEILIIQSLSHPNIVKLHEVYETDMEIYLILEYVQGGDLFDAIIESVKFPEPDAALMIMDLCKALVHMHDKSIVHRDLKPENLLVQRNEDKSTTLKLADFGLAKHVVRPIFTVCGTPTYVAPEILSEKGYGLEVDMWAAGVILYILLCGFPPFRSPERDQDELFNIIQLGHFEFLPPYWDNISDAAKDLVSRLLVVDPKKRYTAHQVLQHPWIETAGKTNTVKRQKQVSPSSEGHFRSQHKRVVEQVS

[5] = test system: eIF-2-alpha kinase GCN2 (Homo sapiens), Q9P2K8 [S808G]; experiment: Competitive binding affinity to GCN2 kinase domain 2 S808G mutant (unknown origin) at 10 uM in presence of ATP relative to control
Chain of eIF-2-alpha kinase GCN2 (Homo sapiens), Q9P2K8 [S808G] (Q9P2K8 whole entry S808G, the tested form may be a part): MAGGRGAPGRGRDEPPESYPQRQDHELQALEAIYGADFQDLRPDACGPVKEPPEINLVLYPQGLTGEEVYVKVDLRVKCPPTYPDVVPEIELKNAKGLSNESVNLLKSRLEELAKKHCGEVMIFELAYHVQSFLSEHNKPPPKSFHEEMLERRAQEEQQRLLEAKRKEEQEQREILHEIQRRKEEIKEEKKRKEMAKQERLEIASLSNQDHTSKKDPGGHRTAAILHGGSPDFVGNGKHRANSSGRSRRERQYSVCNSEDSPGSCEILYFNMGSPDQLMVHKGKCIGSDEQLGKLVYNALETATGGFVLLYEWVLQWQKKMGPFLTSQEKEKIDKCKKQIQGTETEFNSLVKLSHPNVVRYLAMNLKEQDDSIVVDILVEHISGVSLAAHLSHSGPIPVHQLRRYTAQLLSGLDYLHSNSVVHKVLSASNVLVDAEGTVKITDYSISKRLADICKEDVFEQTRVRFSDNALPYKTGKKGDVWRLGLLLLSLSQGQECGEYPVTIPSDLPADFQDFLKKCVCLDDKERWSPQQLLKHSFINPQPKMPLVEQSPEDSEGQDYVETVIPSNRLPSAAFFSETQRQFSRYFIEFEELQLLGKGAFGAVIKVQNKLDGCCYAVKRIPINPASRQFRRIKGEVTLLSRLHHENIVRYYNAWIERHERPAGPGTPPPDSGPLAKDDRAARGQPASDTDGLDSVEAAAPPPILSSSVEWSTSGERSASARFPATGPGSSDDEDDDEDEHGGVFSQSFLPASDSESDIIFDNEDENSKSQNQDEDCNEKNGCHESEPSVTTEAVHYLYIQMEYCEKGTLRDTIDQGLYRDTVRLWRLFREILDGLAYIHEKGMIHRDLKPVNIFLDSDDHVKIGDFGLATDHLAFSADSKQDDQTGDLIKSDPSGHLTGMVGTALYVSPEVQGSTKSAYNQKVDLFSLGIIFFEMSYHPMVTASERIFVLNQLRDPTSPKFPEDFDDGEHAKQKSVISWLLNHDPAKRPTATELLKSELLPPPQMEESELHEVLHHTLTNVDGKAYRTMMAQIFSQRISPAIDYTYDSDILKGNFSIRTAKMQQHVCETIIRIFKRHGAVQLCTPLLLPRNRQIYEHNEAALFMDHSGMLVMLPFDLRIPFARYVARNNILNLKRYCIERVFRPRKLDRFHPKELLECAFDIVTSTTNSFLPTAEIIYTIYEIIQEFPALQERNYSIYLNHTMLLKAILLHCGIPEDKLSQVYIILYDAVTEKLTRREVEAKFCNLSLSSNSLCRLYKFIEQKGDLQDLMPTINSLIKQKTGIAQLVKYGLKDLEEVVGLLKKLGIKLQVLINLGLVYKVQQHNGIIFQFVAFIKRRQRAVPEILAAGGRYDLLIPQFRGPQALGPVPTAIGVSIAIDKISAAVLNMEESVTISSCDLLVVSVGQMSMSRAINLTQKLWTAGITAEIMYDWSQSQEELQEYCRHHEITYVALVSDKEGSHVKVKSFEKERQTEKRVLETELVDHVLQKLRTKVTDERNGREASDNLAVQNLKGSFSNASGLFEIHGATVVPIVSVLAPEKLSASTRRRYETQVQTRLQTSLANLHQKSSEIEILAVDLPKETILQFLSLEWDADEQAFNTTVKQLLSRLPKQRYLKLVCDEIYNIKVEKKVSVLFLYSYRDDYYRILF
Procedure, shortened: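 In vitro ATP-site competition binding format, run as one member of a diverse 128-kinase profiling panel. Each compound was tested at a single concentration across the whole panel.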

O[C@H]1CC[C@H](Nc2nccc(-n3nnc4ccccc43)n2)CC1
inhibition [1]: < 50%
inhibition [2]: < 50%
inhibition [3]: 75%
inhibition [4]: 92%
inhibition [5]: 99%

CS(=O)(=O)CCCOc1cccc2c1ccn2-c1ccnc(N[C@H]2CC[C@H](C(=O)N3CCC(O)CC3)CC2)n1
inhibition [4]: > 85%
inhibition [5]: > 85%

O[C@H]1CC[C@H](Nc2nccc(-n3ncc4ccccc43)n2)CC1
inhibition [1]: < 50%
inhibition [2]: < 50%
inhibition [3]: 78%
inhibition [4]: 73%
inhibition [5]: 100%

O[C@H]1CC[C@H](Nc2nccc(-c3n[nH]c4ccccc34)n2)CC1
inhibition [2]: < 50%
inhibition [3]: 98%
inhibition [5]: 100%

O[C@H]1CC[C@H](Nc2nccc(-n3ccc4ccccc43)n2)CC1
inhibition [1]: < 50%
inhibition [2]: < 50%
inhibition [3]: < 50%
inhibition [4]: 84%
inhibition [5]: 83%
